What was measured:
[1] = folding enthalpy; higher = less favourable; fluorescence melt of hairpins on a sequencing array, two-state fit; conditions: sodium 0.088 M
Outline: (§1)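 Bootstrapped two-state fits yielded melting temperature and folding enthalpy for library hairpins. Cy3 fluorescence, with annealed Cy3 and quencher oligos, was imaged on a sequenced MiSeq flow cell in 50 mM Na-HEPES pH 8.0, 25 mM NaCl in 2.5 °C steps up to 60 °C, and normalised to pre-quench Cy3 and to control constructs. Four replicates were combined by inverse variance, and fitted temperatures were raised by 9.35 °C to match UV melts.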

[2] = melting temperature; fluorescence melt of hairpins on a sequencing array, two-state fit, raised by 9.35 °C to match UV melts; conditions: sodium 0.088 M
Outline: as §1

Sequence | folding enthalpy [1] [kcal/mol] | Tm [2] [°C]
GAATGCGAAAGCAGCTTC ((((((....)))..))) | -23 | 39.7
GCGGTCTCCGC ((((...)))) | -29.1 | 56.3
GCGTTGCGAAAGCATAGC ((..(((....)))..)) | -26.5 | 58.4
GCATAGGGAAACCTGTGC (((.(((....))).))) | -33.6 | 50.3
GGTGGGGCGAAAGCCACC (((..(((....)))))) | -12.3 | 54.5
GATCAGGAGCCTGATC ((((((....)))))) | -31.6 | 49.9
GTACTCCCGAAAGGGTAC (((..(((....)))))) | -12.9 | 33.5
GAGTGTGCGAAAGCACTC (((..(((....)))))) | -9.39 | 37.8
GGTAGGCGAAAGCCAACC (((.(((....))).))) | -28.1 | 57.6
GTGACAACGAAAGTTCAC (((..(((....)))))) | -11.1 | 34.8
GAAACCCCGAAAGGGTTC (((..(((....)))))) | -14 | 35.7
GGATGTGGAAACATGTCC (((..((....))..))) | -20.9 | 40
GTTCCCGAAAGGGTAAAC ((((((....)))..))) | -11.5 | 28.8
GTAGCAGGAAACCGCTAC (((((.(....).))))) | -32.4 | 48.5
GTGTCCGGAAACGGGTAC ((..(((....)))..)) | -20 | 42.4
GATCCGTTTCGGATC ((((((...)))))) | -38 | 63
GGGCTTGGAAACGAGCCC (((((.(....).))))) | -51.4 | 59.2
GCCTCAGGAAACTGAAGC ((.((((....)))).)) | -24.9 | 36.3
GGCCTAGGAAACTAAGCC (((.(((....))).))) | -20.1 | 38.2
GTGCGTGGAAACGCGTAC ((.((.(....).)).)) | -10.9 | 42.7
GAGCGAGGAAACTCACTC (((.(((....))).))) | -31 | 42.1
GAGTAACGAAAGTTCCTC (((.(((....))).))) | -19.8 | 38
GTCGCAGGAAACTGTGGC (.(.(((....))).).) | -29.9 | 42.8

Sequence | folding enthalpy [1] [kcal/mol] | Tm [2] [°C]
GGTGGTGGAAACACCATC (.(((((....))))).) | -26.2 | 56.2
GTCTGAGGAAACTTGGAC (((..((....))..))) | -15.9 | 31.7
GCGTACGAACGC ((((....)))) | -23.9 | 51.5
GAAAATGGAAACATTTCC (.(((((....))))).) | -17 | 28.6
GGTGGTCGAAAGACGACC (((.(((....))).))) | -38 | 56.8
GGTGGATCGAAAGATACC (((..(((....)))))) | -18.4 | 35.6
GTGCTGGGAAACTAGCAC (((((.(....).))))) | -41.3 | 54.3
GGTAGTCCGAAAGGAACC (((..(((....)))))) | -12.4 | 27.1
GGGAGAGGAAACTCCCCC (((.(((....))).))) | -17.8 | 49.4
GATCTACGGCTAGATC ((((((....)))))) | -28.7 | 37.1
GCCTGTCGAAAGACCGGC (((.(((....))).))) | -39.5 | 55.8
GACCCCGAAAGGGTGTC ((((((....))).))) | -26.6 | 57.6
GATTGCGAAAGCACAATC ((((((....)))..))) | -10.8 | 32.7
GTAAAGCGAAAGCTTAC (((.(((....)))))) | -12.8 | 42.6
GCGACGCGAAAGCGAAGC ((..(((....)))..)) | -36.5 | 66.2
GCTGAAGGAAACTCCAGC ((((.((....)).)))) | -27.8 | 40.7
GTGCCTCGAAAGAGCAC (((.(((....)))))) | -28.5 | 53.5
CGCACGGAAACGTCCGCG ((((((....)))..))) | -19.1 | 41.2
GCGAGATATCGC ((((....)))) | -24.3 | 56.9
GGTCATGGAAACGTGACC (((((.(....).))))) | -52.9 | 53.6
GCTTACGAAAGTAACAGC ((((((....)))..))) | -16.2 | 37
GTCGACGAAAGTCGAGAC ((((((....)))..))) | -9.56 | 51.9
GATCCTATCTAGGATC ((((((....)))))) | -37.3 | 52.7

Sequence | folding enthalpy [1] [kcal/mol] | Tm [2] [°C]
GCGAGAGAAATCTCGC ((((((....)))))) | -32.3 | 66.8
GTACGGCCGAAAGGCTAC (((..(((....)))))) | -7.78 | 28.7
GCAAGGCGAAAGCCAGGC ((..(((....)))..)) | -18.8 | 52.2
GAGCGACGAAAGTCCTC (((.(((....)))))) | -17.1 | 48.3
GTTTTAGGAAACTAAAAC (((((((....))))))) | -41.9 | 48.4
GATCCCCTGGGGATC ((((((...)))))) | -32.8 | 64.8
GGAGAACGAAAGTTGTCC (((.(((....))).))) | -34.6 | 51.5
GAGCAAGAAATTGCTC ((((((....)))))) | -29.8 | 54.8
GGAACCGAAAGGTACTCC ((((((....)))..))) | -12.6 | 33.3
GCGGCAGGAAACTGCCAC (.(((((....))))).) | -10.8 | 54.6
GGGGTGGGAAACCGCCTC (.((.((....)).)).) | -18.6 | 49.6
GTTGGCGAAAGCCAGAAC ((((((....)))..))) | -8.8 | 35.1
GAGCTCCGAAAGGACTC (((.(((....)))))) | -23.6 | 47.4
GCGGACGGAAACGCCCGC ((((.((....)).)))) | -36.7 | 67.8
GATCCTTCCCAGGATC ((((((....)))))) | -36.9 | 52
GCGCCCGAAAGGGGACGC ((((((....)))..))) | -19.6 | 62.2
GCCGAGCGAAAGCCCCGC ((.(.((....)).).)) | -12.1 | 32.2
GATCCTCACTAGGATC ((((((....)))))) | -35.1 | 51.7
GTCGAAGGAAACTTTGAC (((.(((....))).))) | -31.1 | 44.5
GCAGATCGAAAGATTTGC (((.(((....))).))) | -43.6 | 52.1
TTTCAGAAATGAAA (((((....))))) | -5.49 | 18
GGCGATCGAAAGATTGCC (((.(((....))).))) | -46.7 | 62.9
TCGAGGAAACTCGA (((((....))))) | -18.8 | 48

Sequence | folding enthalpy [1] [kcal/mol] | Tm [2] [°C]
GATCAGTAGCCTGATC ((((((....)))))) | -31.4 | 49.6
GTGGATGGAAACACCCAC ((((.((....)).)))) | -32.6 | 44.2
GGAGAGAAATCTCC (((((....))))) | -18.4 | 45.1
GATCCCGAAAGGGAGATC ((((((....)))..))) | -20.6 | 50.5
GCTTTGAAAAAAGC (((((....))))) | -21.3 | 47.4
GCGTAGGGAAACCCACGC ((((.((....)).)))) | -37.3 | 54.3
GATCTCATTCGAGATC ((((((....)))))) | -39.4 | 53.5
GGTACGGGAAACCGTACC (((((((....))))))) | -33.4 | 67.8
GTGCTTCCGAAAGGACAC (((..(((....)))))) | -22.1 | 39.7
GTACAACCGAAAGGTTAC (((..(((....)))))) | -10.7 | 29.8
GCGGCGCGAAAGCTGCGC (((..((....))..))) | -26.1 | 63.3
GCATGCGGAAACGCATAC (.(((((....))))).) | -9.77 | 44
GCTCTCGCGAAAGCGAGC (((..(((....)))))) | -4.57 | 38.3
GGGGGGGGAAACCCCCTC (.(((((....))))).) | -12.5 | 67.8
GCTGACGAAAGTCTTAGC ((((((....)))..))) | -22.6 | 39.8
GGAAGCGCGAAAGCGTCC (((..(((....)))))) | -9.67 | 37.3
GAGTTACCGAAAGGTCTC (((..(((....)))))) | -16.9 | 29.4
GTAAACGGAAACGTCTAC (((.(((....))).))) | -21.2 | 29
GTCAAAGGAAACTTTGAC (((((((....))))))) | -44.9 | 55.8
GCGTTTCGAAAGAACGC (((.(((....)))))) | -33.8 | 57.6
GATCGCCGAAAGGCAATC (((.(((....))).))) | -17.1 | 44.8
CCGTGGAAACACGG (((((....))))) | -29.2 | 59.1
GTTATCGGAAACGGTAAC ((((.((....)).)))) | -26.8 | 44.9
